Data published in article PMC7787346 (Clinical cancer research : an official journal of the …, 2019).
“Also recorded” adds a separate entry of the source.

Experiments:
[1] = test system: patients with previously untreated poor-risk AML; assay type: in vivo
[2] = test system: patients with previously untreated poor-risk AML; assay: Phase I trial of selinexor plus 7+3: response; assay type: in vivo, human; details: for Median overall survival: 95% CI 3.74–NR
[3] = Plasma pharmacokinetics of selinexor; assay type: in vivo, human; details: for Tmax / AUC(0-t) / Cmax: human, plasma; for AUC(0-t): AUC0–8h
gated CD34+ cells = assay: Ex vivo sensitivity of patient bone marrow MNCs, flow cytometry for apoptosis; assay type: cell-based, human
In short: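 Screening bone marrow aspirates were Ficoll-enriched for mononuclear cells and plated at 3 million cells per mL. Cells were incubated 20 hours with titrated test compound, alone or combined with 40 µmol/L cytarabine or 1 µmol/L daunorubicin. Apoptosis (active caspase-3) was measured by flow cytometry on gated CD34+ cells. Of 10 samples, 2 were excluded for low viability or <5% CD34+ cells, leaving 8.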

[4] = test system: AML cell lines and AML patient cells; assay: Preclinical combination studies of selinexor and daunorubicin; assay type: cell-based; details: Supplementary Figs. S1 and S2, Supplementary Table S1
[5] = test system: patients with previously untreated poor-risk AML; assay: G-banding cytogenetic analysis of bone marrow aspirates at follow-up; assay type: in vivo, human
In short: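 G-banding cytogenetics was done on each patient's bone marrow aspirate at diagnosis and, for most patients, at response assessment. Marrow aspirations and biopsies for response were taken between days 28 and 72 after induction or reinduction: daunorubicin/cytarabine 7+3 (or 5+2) plus oral test compound at 60 or 80 mg.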

[6] = test system: pediatric patients with relapsed or refractory acute leukemia; details: selinexor plus fludarabine and cytarabine; cited from earlier work
[7] = 16 response eligible patients, poor-risk by NCCN criteria
[8] = 19 patients evaluable for response
[9] = treatment failure (n = 9), baseline 1, 5 not assessed

O=C(/C=C\n1cnc(-c2cc(C(F)(F)F)cc(C(F)(F)F)c2)n1)NNc1cnccn1 [selinexor]
Patients who died during the treatment or follow-up phases ([1]; 21 patients, majority related to relapsed or refractory AML): 62% | Grade 3/4 nonhematologic TEAE sepsis ([1]; grade 3/4, selinexor + 7+3, 21 patients): 14% | Median time to a platelet count ≥50,000 ([1]; human, in vivo): 35 days | Median time to absolute neutrophil count (ANC) ≥500 ([1]; human, in vivo): 26 days | Patients with at least one grade 3/4 AE ([1]; human, in vivo): 95% | Only grade 3 AE during maintenance therapy ([1]; in vivo): fatigue | Patients who experienced at least 1 TEAE ([1]; in vivo): Every patient | Patients who experienced diarrhea or hyponatremia ([1]; in vivo): None | CRi after second induction ([2]; 6 patients who received a second induction (selinexor + 5+2)): 17% | CR/CRi rate ([2]; 7 evaluable patients with TP53 mutation at diagnosis (6 with complex karyotype)): 43% | Median OS ([2]; 10 responding patients, median follow-up 28.9 months): not reached | CR/CRi rate ([2]; 16 evaluable patients treated at the RP2D (80 mg)): 50% | CR/CRi rate [2, 7]: 50% | Treatment failures [2, 7]: 50% | Evaluable patients alive at 12 months (12-month OS) ([2]; 19 evaluable patients): 47.4% | Median overall survival ([2]; 19 evaluable patients, median follow-up 26.9 months): 10.3 months | CR/CRi rate (overall response rate) [2, 8]: 53% | Patients who achieved CR [2, 8]: 42% | Patients who achieved CRi [2, 8]: 11% | Treatment failures due to refractory AML [2, 8]: 47% | CR ([2]; age ≥60, n = 16): 7 (44) no. (%) | CR + CRi ([2]; age ≥60, n = 16): 9 (56) no. (%) | CRi ([2]; age ≥60, n = 16): 2 (13) no. (%) | Treatment failure ([2]; age ≥60, n = 16): 7 (44) no. (%) | CR ([2]; age ≥70, n = 8): 3 (38) no. (%) | CR + CRi ([2]; age ≥70, n = 8): 3 (38) no. (%) | CRi ([2]; age ≥70, n = 8): 0 (0) no. (%) | Patients alive at median follow-up ([2]; all 21 patients, median follow-up 28.9 months): 38% | Median overall survival ([2]; entire cohort, n = 21): 10.3 months | CR ([2]; evaluable patients, n = 19): 8 (42.1) no. (%) | CR + CRi ([2]; evaluable patients, n = 19): 10 (52.6) no. (%) | CRi ([2]; evaluable patients, n = 19): 2 (10.5) no. (%) | Treatment failure ([2]; evaluable patients, n = 19): 9 (47.4) no. (%) | Responders alive ([2]; median follow-up of 28.9 months): 60% | Responding patients who remained in CR/CRi ([2]; median follow-up of over 2 years, all underwent allogeneic stem cell transplant in first remission): 5 of 10 | CR/CRi rate ([2]; patients who had previously received a hypomethylating agent (8 patients)): 13% | CR ([2]; prior HMA, n = 8): 1 (13) no. (%) | CR + CRi ([2]; prior HMA, n = 8): 1 (13) no. (%) | CRi ([2]; prior HMA, n = 8): 0 (0) no. (%) | Treatment failure ([2]; prior HMA, n = 8): 7 (87) no. (%) | CR ([2]; sAML, n = 12): 3 (25) no. (%) | CR + CRi ([2]; sAML, n = 12): 4 (33) no. (%) | CRi ([2]; sAML, n = 12): 1 (8) no. (%) | Treatment failure ([2]; sAML, n = 12): 8 (67) no. (%) | Exposure (based on AUC) on days 1 and 15 ([3]; day 1 versus day 15): similar | Tmax ([3]; oral, Mean Tmax, day 15, delayed absorption): 4 h | AUC(0-t) ([3]; po, 60 mg, selinexor 60 mg oral, day 1, 4 patients): 1850 ± 972 ng·h/mL | AUC(0-t) ([3]; po, 60 mg, selinexor 60 mg oral, day 15, 3 patients): 1710 ± 1030 ng·h/mL | Cmax ([3]; po, 60 mg, Cmax, selinexor 60 mg oral, day 1, 4 patients): 457 ± 196 ng/mL | Cmax ([3]; po, 60 mg, Cmax, selinexor 60 mg oral, day 15, 3 patients): 392 ± 290 ng/mL | Cmax ([3]; po, 60 mg, Mean Cmax, selinexor 60 mg oral, day 1, 4 patients): 1030 nM | Tmax ([3]; po, 60 mg, Tmax, selinexor 60 mg oral, day 1, 4 patients): 2 ± 3.2 h | Tmax ([3]; po, 60 mg, Tmax, selinexor 60 mg oral, day 15, 3 patients): 4 ± 1.2 h | AUC(0-t) ([3]; po, 80 mg, selinexor 80 mg oral, day 1, 17 patients): 2590 ± 1110 ng·h/mL | AUC(0-t) ([3]; po, 80 mg, selinexor 80 mg oral, day 15, 13 patients): 2100 ± 1080 ng·h/mL | Cmax ([3]; po, 80 mg, Cmax, selinexor 80 mg oral, day 1, 17 patients): 601 ± 302 ng/mL | Cmax ([3]; po, 80 mg, Cmax, selinexor 80 mg oral, day 15, 13 patients): 482 ± 288 ng/mL | Cmax ([3]; po, 80 mg, Mean Cmax, selinexor 80 mg oral, day 1, 17 patients): 1360 nM | Tmax ([3]; po, 80 mg, Tmax, selinexor 80 mg oral, day 1, 17 patients): 2 ± 2.2 h | Tmax ([3]; po, 80 mg, Tmax, selinexor 80 mg oral, day 15, 13 patients): 4 ± 2.5 h | AUC0–8h ([3]; selinexor 60 mg oral, day 1, 4 patients): 1,853 ng/h/mL | AUC0–8h ([3]; selinexor 80 mg oral, day 1, 17 patients): 2,590 ng/h/mL | Synergy between selinexor and daunorubicin (gated CD34+ cells; titrated selinexor with 1 µmol/L daunorubicin, patient samples ex vivo): no synergy | Effects of the combination on apoptosis (gated CD34+ cells; titrated selinexor with 40 µmol/L cytarabine or 1 µmol/L daunorubicin): additive | Interaction between selinexor and daunorubicin [4]: strong synergistic interactions; also recorded: strong synergy | Cytogenetics at follow-up: Chr 5 abnormalities ([5]; responders (n = 10), baseline 0): 0 no. | Cytogenetics at follow-up: Chr 7 abnormalities ([5]; responders (n = 10), baseline 1): 1 no. | Cytogenetics at follow-up: Other Chr abnormalities ([5]; responders (n = 10), baseline 2): 0 no. | Cytogenetics at follow-up: Complex ([5]; responders (n = 10), baseline 3): 1 no. | Cytogenetics at follow-up: Diploid ([5]; responders (n = 10), baseline 4): 8 no. | Cytogenetics at follow-up: Chr 7 abnormalities ([5]; treatment failure (n = 9), baseline 0, 5 not assessed): 0 no. | Cytogenetics at follow-up: Chr 5 abnormalities [5, 9]: 1 no. | Cytogenetics at follow-up: Other Chr abnormalities [5, 9]: 0 no. | Cytogenetics at follow-up: Diploid ([5]; treatment failure (n = 9), baseline 3, 5 not assessed): 2 no. | Cytogenetics at follow-up: Complex ([5]; treatment failure (n = 9), baseline 4, 5 not assessed): 1 no. | Patients who tested negative for measurable residual disease [6]: 5 patients
